In ChEMBL document CHEMBL2163307, “Antibiotic optimization and chemical structure stabilization of thiomuracin A” (J Med Chem, 2012):
Values after ≈ are worked out from the molar mass of the structure shown. Active and inactive are the calls of the source. No cut-off for these calls is given here.

Legend:
Staphylococcus aureus [1] = test: Antibacterial activity against methicillin-resistant Staphylococcus aureus isolate AKH Vienna A4.018 by broth microdilution method; assay type: functional
Summary of the method: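 Broth microdilution MIC following CLSI M07-A8 (2009) and M11-A7 guidelines.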

Enterococcus faecalis [2] = test: Antibacterial activity against Enterococcus faecalis ATCC 29212 by broth microdilution method; assay type: functional
Summary of the method: (§1)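 MIC by CLSI broth microdilution (M07-A8 for aerobes; M11-A7 for anaerobes).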

Streptococcus pyogenes = test: Antibacterial activity against Streptococcus pyogenes ATCC BAA-595 by broth microdilution method; assay type: functional; summary of the method: as §1
[3] = Antibacterial activity against Clostridium difficile ATCC 43255 by broth microdilution method; assay type: functional; conditions: Clostridioides difficile; summary of the method: as §1
Enterococcus faecium = test: Antibacterial activity against Enterococcus faecium 7130724 by broth microdilution method; assay type: functional; summary of the method: as §1
[4] = Volume of distribution at steady state in Sprague-Dawley rat at 1 mg/kg, iv; assay type: ADME, organism-based; parameters: dose 1 mg/kg, route intravenous; conditions: in vivo, read-out: Vdss
Summary of the method: (§2)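 Intravenous PK (N = 2) in male Sprague−Dawley rats (220−270 g, about 6−10 weeks old) with dual jugular vein cannulas. Rats were fasted overnight before dosing and for 8 h after. Blood was collected into K2EDTA tubes and plasma was assayed by LC-MS/MS.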

[5] = AUC in Sprague-Dawley rat at 1 mg/kg, iv; assay type: ADME, organism-based; parameters: dose 1 mg/kg, route intravenous; conditions: plasma; summary of the method: as §2
Staphylococcus aureus [6] = test: Antibacterial activity against Staphylococcus aureus ATCC 49951 infected in iv dosed CD1 mouse assessed as protection from lethal infection administered 1 hr and 5 hrs post-infection measured after 5 days; assay type: functional; conditions: for ED50: ATCC 49951, iv
Summary of the method: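 Female CD1 mice (21−25 g) infected ip with 1 × 10^8 CFU/mouse in 0.9% NaCl (10−100× minimal lethal dose). iv tail-vein bolus at 1 and 5 h post-inoculation, several dose levels, six mice per group. Watched 5 days with body temperature monitoring; moribund animals euthanized. ED50 with 95% CI from day-5 survival by probit analysis.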

[7] = Half life in Sprague-Dawley rat at 1 mg/kg, iv; assay type: ADME, organism-based; parameters: dose 1 mg/kg, route intravenous; conditions: in vivo; summary of the method: as §2
Staphylococcus aureus [8] = test: Antibacterial activity against Staphylococcus aureus ATCC 49951; assay type: functional
Enterococcus faecalis [9] = test: Ratio of daptomycin ED50 to compound ED50 for Enterococcus faecalis isolate NB04025 infected in iv dosed CD1 mouse; assay type: functional
Summary of the method: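 Female CD1 mice (21−25 g) infected intraperitoneally with 1 × 10^8 CFU/mouse E. faecalis in 50% sterile rat fecal extract. Single iv tail-vein bolus given immediately after inoculation, at several dose levels, to groups of six mice. Vehicle was 5% DMA, 30% PEG400, 10% cremophor EL, 5% 0.1 N NaOH and 50% pH 7.4 buffer; daptomycin was given in saline. Survival followed 5 days; ED50 with 95% CI by probit analysis of day-5 survival.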

[10] = Clearance in Sprague-Dawley rat at 1 mg/kg, iv; assay type: ADME, organism-based; parameters: dose 1 mg/kg, route intravenous; conditions: in vivo; summary of the method: as §2
Enterococcus faecalis [11] = test: Antibacterial activity against Enterococcus faecalis isolate NB04025; assay type: functional
Enterococcus faecalis [12] = test: Antibacterial activity against Enterococcus faecalis isolate NB04025 infected in iv dosed CD1 mouse assessed as protection from lethal infection after 5 days; assay type: functional; conditions: for ED50: 120 h
Summary of the method: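 Female CD1 mice (21−25 g) infected ip with 1 × 10^8 CFU/mouse in 50% sterile rat fecal extract (10−100× minimal lethal dose). Single iv tail-vein bolus immediately after inoculation, several dose levels, six mice per group. Observed 5 days with implanted temperature transponders; moribund mice euthanized. ED50 with 95% CI from day-5 survival by probit analysis.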

Escherichia coli = test: Inhibition of elongation factor Tu-mediated protein synthesis in Escherichia coli S30 extract after 2 hrs by luciferase reporter gene assay
Summary of the method: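 Coupled transcription/translation in E. coli S30 extract with pBESTluc template DNA, methionine-minus and cysteine-minus amino acid mixes, and S30 premix; test agent added as 40× stock in 20 μL reactions. Incubated 2 h at 37 °C; luciferase formed was read by luminescence after adding an equal volume of SteadyGlo reagent. Kirromycin and puromycin were positive controls; ampicillin was the negative control.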

[13] = Chemical stability of the compound in HCl at room temperature; assay type: physicochemical; conditions: buffer
[14] = Solubility of the compound in DMSO solution; assay type: physicochemical
[15] = Chemical stability of the compound in water at room temperature; assay type: physicochemical; conditions: buffer
[16] = Solubility of the compound in DMF solution; assay type: physicochemical
[17] = Chemical stability of the compound in MeOH at room temperature; assay type: physicochemical
[18] = Chemical stability of the compound in HCl at 50 degC; assay type: physicochemical; conditions: buffer
[19] = Chemical stability of the compound in MeOH at 50 degC; assay type: physicochemical
[20] = Chemical stability of the compound in water at 50 degC; assay type: physicochemical; conditions: buffer

SMILES | MIC (Staphylococcus aureus [1]) [µg/mL] | MIC (Enterococcus faecalis [2]) [µg/mL] | MIC (Streptococcus pyogenes) [µg/mL] | MIC [3] [µg/mL] | MIC (Enterococcus faecium) [µg/mL] | other results
Cc1sc2nc1C(=O)N[C@@H]([C@H](O)c1ccccc1)c1nc(cs1)C(=O)N[C@@H](Cc1ccc(O)cc1)C(=O)N[C@@H]([C@@H](C)[C@@H]1CO1)c1nc(cs1)-c1nc(cs1)-c1nc(-c3nc(C(N)=O)cs3)ccc1-c1nc(cs1)C(=O)N[C@H]2CC(N)=O | 0.5 (≈ 0.417 µM) | 0.25 (≈ 0.208 µM) | 2 (≈ 1.67 µM) | 0.003 (≈ 0.0025 µM) | 0.125 (≈ 0.104 µM) | 
Cc1sc2nc1C(=O)N[C@@H]([C@H](O)c1ccccc1)c1nc(cs1)C(=O)N[C@@H](Cc1ccc(O)cc1)C(=O)N[C@@H]([C@@H](C)[C@@H](O)CCl)c1nc(cs1)-c1nc(cs1)-c1nc(-c3nc(C(N)=O)cs3)ccc1-c1nc(cs1)C(=O)N[C@H]2CC(N)=O | 0.5 (≈ 0.404 µM) | 0.25 (≈ 0.202 µM) | 2 (≈ 1.62 µM) | 0.25 (≈ 0.202 µM) | 0.5 (≈ 0.404 µM) | 
Cc1sc2nc1C(=O)N[C@@H]([C@H](O)c1ccccc1)c1nc(cs1)C(=O)N[C@@H](Cc1ccc(O)cc1)C(=O)N[C@@H]([C@@H](C)[C@@H](O)CO)c1nc(cs1)-c1nc(cs1)-c1nc(-c3nc(C(N)=O)cs3)ccc1-c1nc(cs1)C(=O)N[C@H]2CC(N)=O | > 32 | > 32 | > 32 | 2 (≈ 1.64 µM) | > 32 | 
Cc1sc2nc1C(=O)N[C@@H]([C@H](O)c1ccccc1)c1nc(cs1)C(=O)N[C@@H](Cc1ccc(O)cc1)C(=O)N1C[C@H](O)[C@H](C)[C@H]1c1nc(cs1)-c1nc(cs1)-c1nc(-c3nc(C(N)=O)cs3)ccc1-c1nc(cs1)C(=O)N[C@H]2CC(N)=O | 0.25 (≈ 0.208 µM) | 0.25 (≈ 0.208 µM) | 1 (≈ 0.833 µM) | < 0.008 | 0.5 (≈ 0.417 µM) | Vd [4]: 0.134 L/kg; AUC [5]: 1.35 µM·h; Activity (Staphylococcus aureus [6]): Dose-dependent effect; ED50 (Staphylococcus aureus [6]): 8 mg/kg; half-life [7]: 3.4 h; MIC (Staphylococcus aureus [8]): 1 µg/mL (≈ 0.833 µM); Ratio ED50 (Enterococcus faecalis [9]): 2; clearance [10]: 10.1 mL/min/kg; MIC (Enterococcus faecalis [11]): 0.125 µg/mL (≈ 0.104 µM); Activity (Enterococcus faecalis [12]): Dose-dependent effect; ED50 (Enterococcus faecalis [12]): 1.5 mg/kg
Cc1sc2nc1C(=O)N[C@@H]([C@H](O)c1ccccc1)c1nc(cs1)C(=O)N[C@@H](Cc1ccc(O)cc1)C(=O)N[C@@H]([C@@H](C)[C@@H](O)CN)c1nc(cs1)-c1nc(cs1)-c1nc(-c3nc(C(N)=O)cs3)ccc1-c1nc(cs1)C(=O)N[C@H]2CC(N)=O | 2 (≈ 1.64 µM) | 1 (≈ 0.821 µM) | > 32 | 1 (≈ 0.821 µM) | 1 (≈ 0.821 µM) | 
C=C(NC(=O)c1csc(-c2ccc3c(n2)-c2csc(n2)-c2csc(n2)[C@H]([C@@H](C)[C@@H]2CO2)NC(=O)[C@H](Cc2ccc(OC)cc2)NC(=O)c2csc(n2)[C@H]([C@H](O)c2ccccc2)NC(=O)c2nc(sc2C)[C@H](CC(N)=O)NC(=O)c2csc-3n2)n1)C(=O)NC(=C)C(=O)OC | > 32 | 8 (≈ 5.85 µM) | > 32 | 1 (≈ 0.731 µM) | 8 (≈ 5.85 µM) | inhibition (Escherichia coli): inactive
C=C(NC(=O)c1csc(-c2ccc3c(n2)-c2csc(n2)-c2csc(n2)[C@H]([C@@H](C)[C@@H]2CO2)NC(=O)[C@H](Cc2ccc(O)cc2)NC(=O)c2csc(n2)[C@H]([C@H](O)c2ccccc2)NC(=O)c2nc(sc2C)[C@H](CC(N)=O)NC(=O)c2csc-3n2)n1)C(=O)NC(=C)C(=O)OC | > 32 | 8 (≈ 5.91 µM) | > 32 | 1 (≈ 0.739 µM) | 8 (≈ 5.91 µM) | inhibition (Escherichia coli): inactive
C=C(NC(=O)c1csc(-c2ccc3c(n2)-c2csc(n2)-c2csc(n2)[C@H]([C@@H](C)[C@@H]2CO2)NC(=O)[C@H](Cc2ccc(OC(C)=O)cc2)NC(=O)c2csc(n2)[C@H]([C@H](OC(C)=O)c2ccccc2)NC(=O)c2nc(sc2C)[C@H](CC(N)=O)NC(=O)c2csc-3n2)n1)C(=O)NC(=C)C(=O)OC | > 32 | 32 (≈ 22.3 µM) | > 32 | > 4 | 32 (≈ 22.3 µM) | inhibition (Escherichia coli): inactive
C=C(NC(=O)C(=C)NC(=O)c1csc(-c2ccc3c(n2)-c2csc(n2)-c2csc(n2)[C@H]([C@@H](C)[C@@H]2CO2)NC(=O)[C@H](Cc2ccc(O)cc2)NC(=O)c2csc(n2)[C@H]([C@H](O)c2ccccc2)NC(=O)c2nc(sc2C)[C@H](CC(N)=O)NC(=O)c2csc-3n2)n1)C(=O)O [THIOMURACIN A] | 0.5 (≈ 0.373 µM) | 0.5 (≈ 0.373 µM) | 0.5 (≈ 0.373 µM) | 0.03 (≈ 0.0224 µM) | 0.5 (≈ 0.373 µM) | Stability [13]: Stable; solubility [14]: soluble; Stability [15]: Stable; solubility [16]: soluble; Stability [17]: Stable; Stability [18]: Unstable; Stability [19]: Unstable; Stability [20]: Unstable
Cc1sc2nc1C(=O)NCc1nc(cs1)C(=O)N[C@@H](Cc1ccc(O)cc1)C(=O)N1C[C@H](O)[C@H](C)[C@H]1c1nc(cs1)-c1nc(cs1)-c1nc(-c3nc(C(N)=O)cs3)ccc1-c1nc(cs1)C(=O)N[C@H]2CC(N)=O | 2 (≈ 1.83 µM) | 4 (≈ 3.66 µM) | > 32 |  | 4 (≈ 3.66 µM) | 
CCCCCCCCCC(=O)N[C@@H](Cc1c[nH]c2ccccc12)C(=O)N[C@H](CC(N)=O)C(=O)N[C@@H](CC(=O)O)C(=O)N[C@@H]1C(=O)NCC(=O)N[C@@H](CCCN)C(=O)N[C@@H](CC(=O)O)C(=O)N[C@H](C)C(=O)N[C@@H](CC(=O)O)C(=O)NCC(=O)N[C@H](CO)C(=O)N[C@@H]([C@H](C)CC(=O)O)C(=O)N[C@@H](CC(=O)c2ccccc2N)C(=O)O[C@@H]1C |  |  |  |  |  | Activity (Staphylococcus aureus [6]): Dose-dependent effect; ED50 (Staphylococcus aureus [6]): 0.3 mg/kg; Activity (Enterococcus faecalis [12]): Dose-dependent effect; ED50 (Enterococcus faecalis [12]): 3 mg/kg
